# Compounds with a hit are over-represented: about 27% of the library has one in this group of screens.
# CYP2C19 inh: inhibitors of human CYP2C19 | 96,000 compounds, 21% hits | inhibition, % at 5 µM | AID 778 | CYP2C19 Supersomes, luciferin-H EGE luminescence, 30 min | P33261;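 active = CYP2C19 inhibition above a set limit at 5 µM in the primary screen, cut at about 50% in these data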
# Target sequence (P33261 whole entry, looked up): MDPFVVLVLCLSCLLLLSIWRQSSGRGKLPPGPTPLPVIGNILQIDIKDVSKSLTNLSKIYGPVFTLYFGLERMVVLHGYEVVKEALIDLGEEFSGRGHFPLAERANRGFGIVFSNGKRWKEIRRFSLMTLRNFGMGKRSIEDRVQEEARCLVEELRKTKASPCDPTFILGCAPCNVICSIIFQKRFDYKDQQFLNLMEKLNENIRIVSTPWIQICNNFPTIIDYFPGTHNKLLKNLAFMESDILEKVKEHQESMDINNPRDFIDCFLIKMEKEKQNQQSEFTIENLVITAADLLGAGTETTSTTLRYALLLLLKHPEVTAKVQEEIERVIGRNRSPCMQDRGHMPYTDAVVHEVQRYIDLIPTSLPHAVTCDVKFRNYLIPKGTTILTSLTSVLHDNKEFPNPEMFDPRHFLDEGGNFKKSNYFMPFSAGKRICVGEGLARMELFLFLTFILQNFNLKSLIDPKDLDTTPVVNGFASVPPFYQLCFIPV
# CYP2C9 inhib: human CYP2C9 inhibition. CYP2C9 Supersomes, luciferin-H conversion, luminescence. inhibition, % at 5 µM. 96,000 compounds, 20% hits. AID 777;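 active = blocking of liver enzyme CYP2C9 beyond about 50% at 5 µM, limit read from the data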
# Rev-RRE block: inhibitors of HIV-1 Rev-RRE RNA interaction. AID 704. Rev peptide-RRE RNA binding, FRET. inhibition, % at 8 µM. 97,000 compounds, 0.79% hits. P05866;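 active = inhibition above the screen-wide mean plus 3 SD, cut at about 35% in these data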
#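 assay system = Cy5-tagged RRE RNA duplex with fluorescein-tagged Rev peptide | incubation = 5 + 15 min at 25 °C | also added = labelled Rev peptide | measure = % inhibition of FRET ratio versus controls | benchmarks = DMSO wells as 0% and neomycin B wells as 100% inhibition | measured by = FRET fluorescence readout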
# Cav3 T inh: inhibitors of human Cav3.2 T-type calcium channel. O95180. Cav3.2-expressing cells, Fluo-4 calcium fluorescence FDSS; hits give low values. B-score at 10 µM. 100,000 compounds, 4% hits. AID 449739;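 active = single-dose well whose peak fluorescence ratio is a statistical outlier from its plate by either plate-standardised score or position-corrected B-score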
# CYP2C19 act: activators of human cytochrome P450 2C19; P33261; recombinant CYP2C19, luciferin-H EGE luminescence; hits give high values; 0 = fully inhibited enzyme, 1 = untreated enzyme; activation factor at 5 µM; 96,000 tested, under 10 active; AID 1025;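 active = activation factor of at least 2 at 5 µM in the primary screen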
# CYP2C9 activ: increases human cytochrome P450 2C9 activity. activation factor at 5 µM. P11712. 96,000 compounds, 1.4% hits. recombinant CYP2C9, luciferin-H conversion, luminescence; hits give high values; factor 1 = untreated enzyme, 0 = blocked;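 active = activation factor of 2 or more for CYP2C9 at a 5 µM dose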
# Hits are given with their value; – = inactive; · = not tested or not shown; [ ] = remark or other dose.
SMILES,CYP2C19 inh,CYP2C9 inhib,Rev-RRE block,Cav3 T inh,CYP2C19 act,CYP2C9 activ
Cc1ccc(NC(=O)c2ccc(CSc3ccccn3)cc2)cc1,–,–,–,–,–,–
Cc1nnc2ccc(N3CCN(C(=O)c4ccccc4)CC3)nn12,–,–,–,–,–,–
COc1ccc(C(CNC(=O)c2cc3ccccc3cc2OC)N2CCCC2)cc1 (stereo unspecified),–,–,–,·,–,–
CCC(=Nc1ccc(N)cc1)C1=C(O)C(C(=O)OC)C(C)(C)CC1=O (stereo unspecified),–,–,–,–,–,–
COC(=O)Cc1c(C)c2ccc(OC(=O)c3ccco3)cc2oc1=O,–,–,–,–,–,–
CCOc1ccc2nc(SCC(=O)N3CCCCCC3)c(C#N)cc2c1,–,69,–,–,–,–
CCN(c1ccccc1)S(=O)(=O)c1ccc(NCC2COc3ccccc3O2)nc1 (stereo unspecified),52,84,–,-4.8,–,–
Cc1onc(-c2c(F)cccc2Cl)c1C(=O)NCC1COc2ccccc2O1 (stereo unspecified),70.3,58.7,–,–,–,–
CCC(=O)Nc1cccc(-c2nc3ccccc3o2)c1,54,–,–,–,–,–
COc1cccc(NC(=O)CN(c2cccc(F)c2)S(C)(=O)=O)c1,–,–,–,–,–,–
Cc1cc2oc(=O)cc(CN3CCc4ccccc43)c2cc1Cl,79,61,–,-5.3,–,–
O=C(N/N=C/c1ccc(OCC(=O)N2CCCCC2)cc1)c1ccccc1,–,–,–,–,–,–
CCCCc1sc(-c2c(C#N)c(N)nc3c2CCCCC3)cc1[N+](=O)[O-],–,–,–,-4.8,–,–
COc1ccc(S(=O)(=O)NCCSC(C)(C)C)c(Cl)c1Cl,94,–,–,–,–,3.2
COC(=O)C1=C(C(=O)OC)[C@@H]2N(Cc3ccccc3)c3ccccc3[C@@]23C[C@@H](C(=O)OC)N(C(=O)NC(C)(C)C)C3=N1,·,·,·,–,·,·
COc1ccc(Cc2nc(-c3ccc(Br)cc3)no2)cc1,–,–,·,–,–,–
COC(=O)c1ccc(S(=O)(=O)N2CCCCCC2)cc1,–,–,–,–,–,–
CC1=C(C(=O)N2CCCCC2)C(c2cccs2)NC(=O)N1 (stereo unspecified),–,–,–,–,–,–
Cc1ccc(CN2C(=O)C3CCCN3c3ccc(S(=O)(=O)N4CCOCC4)cc32)cc1 (stereo unspecified),–,–,–,–,–,–
CCOC(=S)N/C(=N\S(=O)(=O)c1ccc(C)cc1)c1ccccc1,–,90.7,–,–,–,–
COc1ccc(OC)c(C(=O)CSc2nnnn2C)c1,–,–,·,–,–,–
Cn1ccnc1SCC(=O)Nc1ccc2ccccc2c1,93,–,–,–,–,–
COC(=O)C1=C(C)NC2=C(C(=O)CC(C)(C)C2)C1c1cn(Cc2ccc(Br)cc2)nc1-c1ccccc1 (stereo unspecified),–,71,–,-4.7,–,–
Cn1c(-c2ccccc2)cc2c3no[n+]([O-])c3ccc21,80,–,–,–,–,–
COc1ccc(NC(=O)CN2CCN(S(=O)(=O)c3ccc(Cl)cc3)CC2)cc1Cl,–,–,–,–,–,–
SMILES,CYP2C19 inh,CYP2C9 inhib,Rev-RRE block,Cav3 T inh,CYP2C19 act,CYP2C9 activ
O=C(Nc1ccc(Cl)cc1)N1CC=CCC1,–,–,·,–,–,–
CCN(CC)CCNCc1ccc(-c2ccc(Cl)cc2)o1,–,–,·,–,–,–
CC(=O)N1C(=O)C(=C2C=C(C)OC(C)=C2)c2ccccc21,–,–,110[fluorescence artefact?],–,–,–
Cc1ccnc(SCCn2c(N3CCC(C)CC3)nc3c2c(=O)[nH]c(=O)n3C)n1,–,–,–,–,–,–
Cc1nc(NC(=O)c2ccccc2)sc1-c1csc(NCc2ccco2)n1,89,–,–,–,–,–
Cn1c(=O)c2c(nc(OCC3COC(C)(C)O3)n2Cc2ccccc2F)n(C)c1=O (stereo unspecified),–,–,–,–,–,–
CCSc1nnc(NC(=O)C(C(F)(F)F)C(F)(F)F)s1,–,–,–,–,–,–

# Screens from PubChem BioAssay.
